Data from ChEMBL document CHEMBL3861962 (Eur J Med Chem, 2016).

Legend:
Cytochrome P450 3A4 [1] = biological target: T1, Cytochrome P450 3A4 (Homo sapiens, UniProt P08684); assay: Drug level assessed as human recombinant CYP3A4-mediated compound formation treated with 4-(1,1,1,3,3,3-Hexafluoro-2-hydroxypropan-2-yl)-N-(6-(2-hydroxyethoxy)-5-(2-methoxyphenoxy)-2,2'-bipyrimidin-4-yl)benzenesulfonamide at 5 uM in presence of NADPH after 30 mins by LC-MS/MS analysis; assay type: ADME; details: recombinant enzyme, 0.5 h
In short: (§1)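 Substrate at 5 μM final in 100 mM potassium phosphate, pH 7.4, incubated with human liver microsomes or baculovirus-expressed recombinant CYP3A4, 2D6 or 2C9. Reaction started with 1 mM NADPH and run 0, 15 and 30 min at 37 °C. Stopped with ice-cold acetonitrile containing labetalol internal standard, then centrifuged. Supernatant analysed by LC-MS/MS on a C18 column at 40 °C. Blank was enzyme without substrate.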

[2] = Drug level in human liver microsomes treated with 4-(1,1,1,3,3,3-Hexafluoro-2-hydroxypropan-2-yl)-N-(6-(2-hydroxyethoxy)-5-(2-methoxyphenoxy)-2,2'-bipyrimidin-4-yl)benzenesulfonamide at 5 uM in presence of NADPH after 30 mins by LC-MS/MS analysis; assay type: ADME; details: 0.5 h; in short: as §1
[3] = Retention time of the compound; assay type: physicochemical
Cytochrome P450 3A4 [4] = biological target: T1, Cytochrome P450 3A4; assay: Drug metabolism assessed as human recombinant CYP3A4-mediated formation of N-(6-ethoxy-5-(2-methoxyphenoxy)-2,2'-bipyrimidin-4-yl)-4-(1-hydroxy-2-methylpropan-2-yl)benzenesulfonamide at 5 uM in presence of NADPH after 30 mins by LC-MS/MS analysissss; assay type: ADME; details: recombinant enzyme, 0.5 h; in short: as §1
Cytochrome P450 2D6 = Cytochrome P450 2D6 (Homo sapiens, UniProt P10635); assay: Drug metabolism assessed as human recombinant CYP2D6-mediated metabolite formation by measuring parent compound remaining at 5 uM in presence of NADPH after 30 mins by LC-MS/MS analysis; assay type: ADME; details: recombinant enzyme, 0.5 h; in short: as §1
Cytochrome P450 2C9 [5] = biological target: T2, Cytochrome P450 2C9 (Homo sapiens, UniProt P11712); assay: Drug metabolism assessed as human recombinant CYP2C9-mediated formation of N-(6-ethoxy-5-(2-methoxyphenoxy)-2,2'-bipyrimidin-4-yl)-4-(1-hydroxy-2-methylpropan-2-yl)benzenesulfonamide at 5 uM in presence of NADPH after 30 mins by LC-MS/MS analysissss; assay type: ADME; details: recombinant enzyme, 0.5 h; in short: as §1
Cytochrome P450 3A4 [6] = biological target: T1, Cytochrome P450 3A4; assay: Drug metabolism assessed as human recombinant CYP3A4-mediated metabolite formation by measuring parent compound remaining at 5 uM in presence of NADPH after 30 mins by LC-MS/MS analysis; assay type: ADME; details: recombinant enzyme, 0.5 h; in short: as §1
[7] = Metabolic stability in human liver microsomes assessed as parent compound remaining at 5 uM in presence of NADPH after 30 mins by LC-MS/MS analysis; assay type: ADME; details: read-out: Stability
In short: (§2)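 Pooled human liver microsomes in 100 mM potassium phosphate, pH 7.4, with test compound at 5 μM final. Reaction started with 1 mM NADPH (final) and run at 37 °C in a shaking water bath for 0, 15 and 30 min. Stopped with an equal volume of ice-cold acetonitrile containing 0.6 μM labetalol as internal standard. Protein was spun out and the supernatant analysed by LC-MS/MS. Blank had no compound.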

[8] = Drug metabolism in human liver microsomes assessed as formation of N-(6-ethoxy-5-(2-methoxyphenoxy)-2,2'-bipyrimidin-4-yl)-4-(1-hydroxy-2-methylpropan-2-yl)benzenesulfonamide at 5 uM in presence of NADPH after 30 mins by LC-MS/MS analysissss; assay type: ADME; details: 0.5 h; in short: as §2
Cytochrome P450 2C9 [9] = biological target: T2, Cytochrome P450 2C9; assay: Drug metabolism assessed as human recombinant CYP2C9-mediated metabolite formation by measuring parent compound remaining at 5 uM in presence of NADPH after 30 mins by LC-MS/MS analysis; assay type: ADME; details: recombinant enzyme, 0.5 h; in short: as §1

T1 sequence (P08684 whole entry): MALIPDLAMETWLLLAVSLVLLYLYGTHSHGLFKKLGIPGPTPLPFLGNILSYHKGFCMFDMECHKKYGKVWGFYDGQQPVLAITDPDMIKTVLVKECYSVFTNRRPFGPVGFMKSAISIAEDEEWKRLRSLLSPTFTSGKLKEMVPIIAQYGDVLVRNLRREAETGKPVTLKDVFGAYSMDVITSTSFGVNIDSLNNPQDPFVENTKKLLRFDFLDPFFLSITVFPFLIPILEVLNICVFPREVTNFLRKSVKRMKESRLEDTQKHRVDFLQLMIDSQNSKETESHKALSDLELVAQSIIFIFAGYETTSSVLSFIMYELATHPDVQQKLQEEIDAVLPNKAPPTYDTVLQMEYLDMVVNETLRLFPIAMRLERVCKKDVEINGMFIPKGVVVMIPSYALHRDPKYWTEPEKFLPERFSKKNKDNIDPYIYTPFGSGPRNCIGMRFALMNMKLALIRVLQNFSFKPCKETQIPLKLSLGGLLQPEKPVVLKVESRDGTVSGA
T2 sequence (P11712 whole entry): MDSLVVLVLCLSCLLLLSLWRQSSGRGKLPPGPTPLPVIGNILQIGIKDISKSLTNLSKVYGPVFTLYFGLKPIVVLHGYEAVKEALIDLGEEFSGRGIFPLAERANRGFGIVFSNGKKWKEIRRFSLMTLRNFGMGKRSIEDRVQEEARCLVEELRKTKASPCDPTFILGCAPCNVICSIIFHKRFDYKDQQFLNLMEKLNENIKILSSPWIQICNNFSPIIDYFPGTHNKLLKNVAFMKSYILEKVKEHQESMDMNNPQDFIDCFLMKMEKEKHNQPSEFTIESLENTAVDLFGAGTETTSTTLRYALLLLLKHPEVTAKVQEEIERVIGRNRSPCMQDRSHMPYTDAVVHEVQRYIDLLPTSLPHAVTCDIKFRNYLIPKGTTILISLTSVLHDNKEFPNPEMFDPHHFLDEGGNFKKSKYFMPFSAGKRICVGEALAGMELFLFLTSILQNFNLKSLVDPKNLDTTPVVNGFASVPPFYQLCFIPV
Cytochrome P450 2D6, sequence (P10635 whole entry): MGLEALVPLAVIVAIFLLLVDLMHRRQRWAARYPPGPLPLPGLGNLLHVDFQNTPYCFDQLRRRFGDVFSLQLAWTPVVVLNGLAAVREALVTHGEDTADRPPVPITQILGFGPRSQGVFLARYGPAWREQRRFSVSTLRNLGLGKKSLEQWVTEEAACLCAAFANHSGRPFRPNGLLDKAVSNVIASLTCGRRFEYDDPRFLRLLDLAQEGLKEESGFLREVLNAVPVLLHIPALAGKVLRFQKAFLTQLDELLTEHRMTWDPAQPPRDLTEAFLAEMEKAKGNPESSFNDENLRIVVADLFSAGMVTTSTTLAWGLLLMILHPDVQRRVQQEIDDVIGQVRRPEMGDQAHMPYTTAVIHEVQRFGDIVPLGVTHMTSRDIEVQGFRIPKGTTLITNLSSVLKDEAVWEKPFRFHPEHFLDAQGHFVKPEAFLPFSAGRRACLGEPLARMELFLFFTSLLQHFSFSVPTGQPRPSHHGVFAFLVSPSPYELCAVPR

O=S(=O)(Nc1nc(-c2ncccn2)nc(OCCO)c1Oc1ccccc1O)c1ccc(C(O)(C(F)(F)F)C(F)(F)F)cc1
Drug metabolism (Cytochrome P450 3A4 [1]): Metabolite_Detected
Drug metabolism [2]: Metabolite_Detected
Retention_time [3]: 4.39 min

CCOc1nc(-c2ncccn2)nc(NS(=O)(=O)c2ccc(C(C)(C)C)cc2)c1Oc1ccccc1OC
Drug metabolism (Cytochrome P450 3A4 [4]): Metabolite_Detected
Stability (Cytochrome P450 2D6): > 99%
Drug metabolism (Cytochrome P450 2C9 [5]): Metabolite_Detected
Retention_time [3]: 5.96 min
Stability (Cytochrome P450 3A4 [6]): 15%
remaining at 0.5 h, 5 µM [7]: 68.5%
Drug metabolism [8]: Metabolite_Detected
Stability (Cytochrome P450 2C9 [9]): 99%
